Calls of active or inactive are those of the source. No cut-off for these calls is given here.
Experiments:
HT-29 [1] = assay: Induction of apoptosis in human HT-29 cells assessed as early apoptotic cells at 5 uM after 24 hrs by Annexin V-FITC/propidium iodide staining based flow cytometric analysis (reference value: 1.9 to 5.3%); assay type: cell-based; details: ht-29, 24 h
HUVEC [2] = assay: Antiangiogenic activity in HUVEC assessed as inhibition of VEGF-induced capillary like tube formation at 2.5 uM preincubated with VEGF for 20 mins followed by compound addition measured after 6 hrs by matrigel based tube formation assay relative to control; assay type: functional; details: Homo sapiens
Summary of the method: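 Matrigel (100 μL) set 1 h at 37°C; 2×10⁴ HUVECs in M200 with 10% FBS added per well plus 10 ng/mL VEGF; compound added after 20 min; incubated 6 h at 37°C, then capillary-like structures photographed.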

[3] = biological target: Vascular endothelial growth factor receptor 2 (Homo sapiens) (UniProt P35968); assay: Inhibition of VEGFR2 (unknown origin) at 10 uM using myelin basic protein as substrate in presence of [gamma-33P]-ATP by scintillation counting analysis relative to control
Chain of Vascular endothelial growth factor receptor 2 (Homo sapiens) (P35968 whole entry): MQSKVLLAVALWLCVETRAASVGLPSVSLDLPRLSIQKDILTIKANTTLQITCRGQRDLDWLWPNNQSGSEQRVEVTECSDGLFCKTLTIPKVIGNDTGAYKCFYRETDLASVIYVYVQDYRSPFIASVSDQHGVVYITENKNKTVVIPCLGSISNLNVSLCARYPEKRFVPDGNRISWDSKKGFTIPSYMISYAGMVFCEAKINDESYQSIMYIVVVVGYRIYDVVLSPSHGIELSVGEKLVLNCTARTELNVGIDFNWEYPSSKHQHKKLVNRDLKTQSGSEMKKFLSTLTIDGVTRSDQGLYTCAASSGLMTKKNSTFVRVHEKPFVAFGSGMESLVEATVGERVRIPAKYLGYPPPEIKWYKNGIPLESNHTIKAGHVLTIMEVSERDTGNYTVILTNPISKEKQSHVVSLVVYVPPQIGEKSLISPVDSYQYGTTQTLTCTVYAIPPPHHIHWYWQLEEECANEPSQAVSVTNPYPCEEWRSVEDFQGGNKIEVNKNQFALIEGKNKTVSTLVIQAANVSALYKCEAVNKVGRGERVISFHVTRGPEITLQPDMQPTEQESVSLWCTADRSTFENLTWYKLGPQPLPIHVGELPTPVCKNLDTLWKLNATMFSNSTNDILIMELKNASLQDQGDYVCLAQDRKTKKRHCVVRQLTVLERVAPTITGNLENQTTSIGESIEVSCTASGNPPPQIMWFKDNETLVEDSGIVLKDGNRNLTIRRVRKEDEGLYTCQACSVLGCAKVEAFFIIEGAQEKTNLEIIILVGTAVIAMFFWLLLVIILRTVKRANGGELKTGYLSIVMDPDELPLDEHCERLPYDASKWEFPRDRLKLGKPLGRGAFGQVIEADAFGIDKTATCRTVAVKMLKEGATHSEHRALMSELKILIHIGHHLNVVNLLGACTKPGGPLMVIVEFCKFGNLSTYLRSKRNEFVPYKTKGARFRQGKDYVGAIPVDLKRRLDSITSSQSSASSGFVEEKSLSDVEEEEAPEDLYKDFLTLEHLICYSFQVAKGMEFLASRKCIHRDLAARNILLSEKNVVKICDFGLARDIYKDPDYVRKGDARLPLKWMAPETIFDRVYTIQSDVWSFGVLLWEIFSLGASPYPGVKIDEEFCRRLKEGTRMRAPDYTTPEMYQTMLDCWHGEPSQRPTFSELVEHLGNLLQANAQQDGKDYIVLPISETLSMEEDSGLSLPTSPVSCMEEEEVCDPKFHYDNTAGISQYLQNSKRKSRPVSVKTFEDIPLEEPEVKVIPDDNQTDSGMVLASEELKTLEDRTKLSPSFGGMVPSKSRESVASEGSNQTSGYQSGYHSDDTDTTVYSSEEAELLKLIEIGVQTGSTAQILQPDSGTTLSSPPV
Summary of the method: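 Radiometric kinase panel run by a contract lab. Kinase (5–10 mU) in 25 mM Tris pH 7.5, 0.02 mM EGTA, 0.66 mg/mL myelin basic protein, magnesium acetate and [γ-33P]-ATP (about 500 cpm/pmol). Started with Mg-ATP mix, 40 min at room temperature, stopped with 3% phosphoric acid. Spotted on P30 filters, washed in 75 mM phosphoric acid and methanol, scintillation counted. Mean ± SD of three independent experiments.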

HT-29 [4] = assay: Induction of apoptosis in human HT-29 cells assessed as late apoptotic cells at 10 uM after 24 hrs by Annexin V-FITC/propidium iodide staining based flow cytometric analysis (reference value: 13.4%); assay type: cell-based; details: ht-29, 24 h
[5] = Induction of apoptosis in VEGF-stimulated HUVEC assessed as viable cells at 10 uM after 24 hrs by Annexin V-FITC/propidium iodide staining based flow cytometric analysis (reference value: 69.6%); assay type: cell-based; details: human, read-out: Activity
Summary of the method: (§1)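 HUVECs plated at 5×10^5 per well and treated 24 h with 1, 5, 10 or 20 μM. Detached and adherent cells were pooled, washed in ice-cold PBS and resuspended in fresh medium. 1×10^5 cells were stained with annexin-V-FITC in annexin-V buffer for 20 min in the dark, then PI (50 μg/mL) was added. Read-out by flow cytometry.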

PC-3 = assay: Cytotoxicity against human PC3 cells assessed as reduction in cell growth after 72 hrs by MTT assay; assay type: cell-based; details: PC-3, 72 h
HT-29 [6] = assay: Induction of apoptosis in human HT-29 cells assessed as necrotic cells at 1 uM after 24 hrs by Annexin V-FITC/propidium iodide staining based flow cytometric analysis (reference value: 3.9%); assay type: cell-based; details: ht-29, 24 h
Chorioallantoic membrane = assay: Antiangiogenic activity in Leghorn chicken fertilized egg chorioallantoic membrane assessed as impaired neovascularization with absence of vascular networks at 10 nM/egg measured after 48 hrs by CAM assay; assay type: functional, tissue-based; details: Gallus gallus
Summary of the method: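 Fertile Leghorn eggs incubated at 37.8°C, 40% humidity; window opened on day 7; compound, sunitinib or 0.9% NaCl mixed with DMSO applied on filter paper onto CAM; 48 h incubation, methanol fixation, photography; nascent vessels counted.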

[7] = biological target: Vascular endothelial growth factor receptor 2 (Homo sapiens) (UniProt P35968); assay: Inhibition of VEGFR2 in VEGF-stimulated HUVEC assessed as downregulation of Src phosphorylation at Tyr416 residue at 1 to 10 uM pre-incubated for 2 hrs followed by VEGF stimulation and measured after 15 mins by Western blot analysis; assay type: cell-based
[8] = biological target: Vascular endothelial growth factor receptor 2 (Homo sapiens) (UniProt P35968); assay: Inhibition of VEGFR2 in VEGF-stimulated HUVEC assessed as downregulation of FAK phosphorylation at Tyr925 residue at 1 to 10 uM pre-incubated for 2 hrs followed by VEGF stimulation and measured after 15 mins by Western blot analysis; assay type: cell-based
HUVEC [9] = assay: Effect on total STAT3 expression in VEGF-induced HUVEC at 1 to 20 uM pre-incubated for 2 hrs followed by VEGF stimulation and measured after 15 mins by Western blot analysis; assay type: ADME, cell-based; details: human, 0.25 h
Summary of the method: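 HUVECs serum-starved overnight, pretreated with compound (methods: 1, 2.5, 5, 10 μM for 2 h; legend: 1, 5, 10, 20 μM for 1.5 h), then VEGF 50 ng/mL (methods: VEGF165, 15 min; legend: 30 min); lysates equalized by Bradford, ~20 μg protein resolved on gradient SDS-PAGE, immunoblotted, ECL detection.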

HT-29 [10] = assay: Induction of apoptosis in human HT-29 cells assessed as late apoptotic cells at 5 uM after 72 hrs by Annexin V-FITC/propidium iodide staining based flow cytometric analysis (reference value: 12.3%); assay type: cell-based; details: ht-29, 72 h
[11] = biological target: Vascular endothelial growth factor receptor 2 (Homo sapiens) (UniProt P35968); assay: Inhibition of VEGFR2 in VEGF-stimulated HUVEC assessed as suppression of VEGFR2 phosphorylation at Tyr1175 residue pre-incubated for 2 hrs followed by VEGF stimulation for 15 mins by Western blot analysis; assay type: cell-based
Summary of the method: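 HUVECs serum-starved overnight, pretreated 2 h with 1, 2.5, 5 or 10 μM compound, then stimulated 15 min with 50 ng/mL VEGF165. Lysed in Tris/EDTA/Triton/deoxycholate/SDS buffer with phosphatase and protease inhibitors. Protein equalized by Bradford, about 20 μg resolved on gradient SDS-PAGE. Blots probed for phospho and total VEGFR2 (Tyr1175), ERK1/2 (Thr202/Tyr204) and AKT (Ser473) against actin, with HRP/ECL detection.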

[12] = Toxicity in mouse xenografted with human HT-29 cells assessed as body weight at 20 to 60 mg/kg, po administered every other day for 3 weeks; assay type: organism-based; details: in vivo, 504 h
Summary of the method: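 HT29 cells implanted subcutaneously in the right flank of nude mice. At about 100 mm³, mice were randomized to vehicle (0.9% NaCl) or oral compound at 20, 40 and 60 mg/kg, with sunitinib at 40 mg/kg as reference. Body weight and tumor size recorded every other day.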

HUVEC [13] = assay: Induction of apoptosis in VEGF-stimulated HUVEC assessed as caspase-3 cleavage at 1 to 20 uM by Western blot analysis; assay type: cell-based; details: human
HUVEC [14] = assay: Antimigratory activity in HUVEC assessed as reduction in VEGF-induced cell migration at 2.5 uM measured after 24 hrs by wound healing assay relative to control; assay type: functional; details: Homo sapiens
Summary of the method: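 Confluent HUVECs starved 12 h in M200 with 2% FBS, scratched with pipette tip; fresh M200 with 25 ng/mL VEGF plus vehicle, 2.5 μM sunitinib or compound (1, 2.5 μM); wound imaged at 0, 6, 12 and 24 h by inverted microscopy.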

HUVEC [15] = assay: Induction of apoptosis in VEGF-stimulated HUVEC assessed as early apoptotic cells at 20 uM after 24 hrs by Annexin V-FITC/propidium iodide staining based flow cytometric analysis (reference value: 7%); assay type: cell-based; details: human; summary of the method: as §1
HUVEC [16] = assay: Induction of apoptosis in VEGF-stimulated HUVEC assessed as early apoptotic cells at 5 uM after 24 hrs by Annexin V-FITC/propidium iodide staining based flow cytometric analysis (reference value: 7%); assay type: cell-based; details: human; summary of the method: as §1
HT-29 [17] = assay: Antiangiogenic activity against human HT-29 cells xenografted in mouse assessed as reduction in mean vessel density in tumour at 40 mg/kg, po administered for 7 days measured at 20 days post-treatment; assay type: functional, organism-based
HUVEC [18] = assay: Induction of apoptosis in VEGF-stimulated HUVEC assessed as late apoptotic cells at 5 uM after 24 hrs by Annexin V-FITC/propidium iodide staining based flow cytometric analysis (reference value: 11.3%); assay type: cell-based; details: human; summary of the method: as §1

inhibition [3]: 95.4%
inhibition [7]: Active
inhibition [8]: Active
Activity (HUVEC [9]): Not Active
inhibition [11]: Dose-dependent effect
Compound: COc1ccc(NC(=O)c2cccc(/C=C3\CC(=O)N(c4ccc(C)cc4)C3=O)c2)cc1
Activity (HT-29 [1]): 1.2 to 5.4%
inhibition at 2.5 µM (HUVEC [2]): 73%
Activity (HT-29 [4]): 19%
viability at 24 h, 10 µM [5]: 72%
IC50 (PC-3): > 100 µM
Activity (HT-29 [6]): 4.4%
Activity (Chorioallantoic membrane): Active
Activity (HT-29 [10]): 12.5%
Activity [12]: Non-Toxic
Activity (HUVEC [13]): Non-Toxic
inhibition at 2.5 µM (HUVEC [14]): 60%
Activity (HUVEC [15]): 9.8%
Activity (HUVEC [16]): 10.1%
inhibition (HT-29 [17]): Active
Activity (HUVEC [18]): 9.7%
